Test results taken from publication PMC10213863 (Cell Reports Medicine, 2023).
Where “and” joins values, the source holds several entries; their conditions need not be identical. Equal values may be shown once.

Legend:
TLR7 [1] = target: T1, TLR7 (Homo sapiens, UniProt Q9NYK1); test: HEK293-NFkB-luciferase reporter cells transfected with TLR7, R848 stimulation; format: cell-based; settings: IC50, TLR7 response in HEK transfectants, mean ± SD
T1 sequence (Q9NYK1 27-1049): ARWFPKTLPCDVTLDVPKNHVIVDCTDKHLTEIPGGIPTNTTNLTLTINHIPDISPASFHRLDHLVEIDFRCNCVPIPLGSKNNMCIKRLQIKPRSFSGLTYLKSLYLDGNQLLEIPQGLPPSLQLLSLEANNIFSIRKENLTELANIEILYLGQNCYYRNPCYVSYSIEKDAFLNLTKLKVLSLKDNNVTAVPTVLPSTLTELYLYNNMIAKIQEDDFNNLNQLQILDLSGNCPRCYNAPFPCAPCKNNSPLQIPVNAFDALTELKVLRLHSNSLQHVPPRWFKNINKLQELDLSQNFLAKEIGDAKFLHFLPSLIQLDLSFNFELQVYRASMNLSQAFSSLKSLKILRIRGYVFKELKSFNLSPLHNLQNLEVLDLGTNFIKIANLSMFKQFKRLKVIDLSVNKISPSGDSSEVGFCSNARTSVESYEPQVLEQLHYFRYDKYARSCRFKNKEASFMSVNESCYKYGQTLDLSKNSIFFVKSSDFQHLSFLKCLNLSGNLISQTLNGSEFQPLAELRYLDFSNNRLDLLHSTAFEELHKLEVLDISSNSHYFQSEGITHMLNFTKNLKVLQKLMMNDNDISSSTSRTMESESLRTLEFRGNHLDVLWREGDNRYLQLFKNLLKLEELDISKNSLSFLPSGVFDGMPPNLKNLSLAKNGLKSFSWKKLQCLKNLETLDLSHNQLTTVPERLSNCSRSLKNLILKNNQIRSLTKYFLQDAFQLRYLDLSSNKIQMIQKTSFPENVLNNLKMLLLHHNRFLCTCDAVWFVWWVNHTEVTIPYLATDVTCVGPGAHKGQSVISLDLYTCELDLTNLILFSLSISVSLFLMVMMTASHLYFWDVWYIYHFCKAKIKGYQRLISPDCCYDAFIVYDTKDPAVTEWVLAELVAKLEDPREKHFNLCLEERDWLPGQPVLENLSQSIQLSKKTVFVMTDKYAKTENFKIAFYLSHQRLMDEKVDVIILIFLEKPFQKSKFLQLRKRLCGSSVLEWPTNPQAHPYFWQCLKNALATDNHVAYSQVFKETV
Outline: (§1)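 HEK293-NFkB-luciferase cells stably expressing HA-tagged human TLR7 or TLR8 were pre-treated 60 min at 37°C, 5% CO2 with increasing concentrations of test compound or 0.25% v/v DMSO. They were then stimulated 6 h with R848: 0.3 μM for TLR7, 4 μM for TLR8. Luciferase activity […] was read by Bright-Glo luminescence.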

[2] = system: SLE immune-complex-driven IFN-α response in PBMCs; test: IFN-α release from PBMCs stimulated with SLE patient sera immune complexes; format: cell-based, human; settings: PBMCs
TLR4 = TLR4 (Homo sapiens, UniProt O00206); test: Human whole blood assay, LPS-TNF; format: cell-based
Chain of TLR4 (O00206 24-839): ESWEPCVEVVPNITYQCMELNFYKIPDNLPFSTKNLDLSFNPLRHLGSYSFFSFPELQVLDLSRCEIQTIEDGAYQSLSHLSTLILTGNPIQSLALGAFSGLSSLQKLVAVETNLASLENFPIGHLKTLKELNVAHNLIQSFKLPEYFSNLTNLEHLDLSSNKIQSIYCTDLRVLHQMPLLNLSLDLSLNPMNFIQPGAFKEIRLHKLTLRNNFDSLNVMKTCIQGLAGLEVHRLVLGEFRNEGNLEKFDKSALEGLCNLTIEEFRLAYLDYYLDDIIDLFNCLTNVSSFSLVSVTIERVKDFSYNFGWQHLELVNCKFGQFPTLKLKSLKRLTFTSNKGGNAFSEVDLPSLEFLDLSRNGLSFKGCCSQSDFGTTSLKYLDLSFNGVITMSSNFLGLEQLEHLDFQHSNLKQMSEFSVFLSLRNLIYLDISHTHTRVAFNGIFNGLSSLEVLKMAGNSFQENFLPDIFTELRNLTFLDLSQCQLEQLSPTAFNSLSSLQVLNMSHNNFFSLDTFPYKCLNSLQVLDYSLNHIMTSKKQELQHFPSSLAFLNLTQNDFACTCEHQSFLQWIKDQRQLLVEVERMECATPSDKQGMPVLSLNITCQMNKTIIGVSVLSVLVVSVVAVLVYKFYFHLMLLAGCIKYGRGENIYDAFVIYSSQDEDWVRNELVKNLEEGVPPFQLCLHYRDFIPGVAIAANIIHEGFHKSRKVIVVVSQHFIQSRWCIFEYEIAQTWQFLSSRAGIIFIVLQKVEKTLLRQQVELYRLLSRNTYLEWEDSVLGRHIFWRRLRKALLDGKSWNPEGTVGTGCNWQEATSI
Chain of TLR4 (Q9Y6Y9 19-160 partner): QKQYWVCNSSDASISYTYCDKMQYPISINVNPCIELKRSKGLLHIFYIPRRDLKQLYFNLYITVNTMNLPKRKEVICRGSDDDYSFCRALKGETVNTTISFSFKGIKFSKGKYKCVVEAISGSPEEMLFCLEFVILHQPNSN
Outline: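 Fresh human blood or 129/Sv mouse blood was taken into citrate and diluted 1:1 with RPMI1640. It was pre-incubated 30 min at 37°C, 5% CO2 with increasing concentrations of test compound or 0.25% v/v DMSO (final). Blood was then stimulated with TLR agonists at doses from earlier work, or with R848 (3 μM), and cytokines were quantified. Viability was checked by ATPlite luminescence.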

IL-1 receptor (IL-1R) = IL-1 receptor (IL-1R) (Homo sapiens, UniProt P14778); test: Human PBMC cytokine secretion, IL-1 receptor agonist; format: cell-based; settings: human PBMCs; up to 10 μM; n = 5 donors, data not shown
Chain of IL-1 receptor (IL-1R) (P14778 18-569): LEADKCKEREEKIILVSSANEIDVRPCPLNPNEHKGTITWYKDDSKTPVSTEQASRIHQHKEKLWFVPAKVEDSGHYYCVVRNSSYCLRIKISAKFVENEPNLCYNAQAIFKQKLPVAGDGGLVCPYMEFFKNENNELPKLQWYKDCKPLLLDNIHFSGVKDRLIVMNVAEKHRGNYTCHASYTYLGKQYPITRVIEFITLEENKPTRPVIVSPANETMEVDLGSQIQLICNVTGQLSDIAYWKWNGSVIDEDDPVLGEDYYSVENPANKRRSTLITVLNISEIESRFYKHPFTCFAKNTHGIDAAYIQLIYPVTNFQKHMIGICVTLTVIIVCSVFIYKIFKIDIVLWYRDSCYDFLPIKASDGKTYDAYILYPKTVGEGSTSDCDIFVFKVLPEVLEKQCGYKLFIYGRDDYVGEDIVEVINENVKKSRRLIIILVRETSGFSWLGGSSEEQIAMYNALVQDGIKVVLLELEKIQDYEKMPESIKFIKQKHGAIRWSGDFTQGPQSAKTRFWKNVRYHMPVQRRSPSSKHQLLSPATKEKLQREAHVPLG
Outline: (§2)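 Human PBMCs were pre-incubated 30 min with test compound, then stimulated with the respective TLR or IL-1R agonist at doses from earlier work. Cytokines in supernatants were quantified by immunoassay. Viability across the dose range was checked by CellTiter-Glo.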

TLR8 = target: T2, TLR8 (Homo sapiens, UniProt Q9NR97); test: HEK293-NFkB-luciferase reporter cells transfected with TLR8, R848 stimulation; format: cell-based
T2 sequence (Q9NR97 27-1041): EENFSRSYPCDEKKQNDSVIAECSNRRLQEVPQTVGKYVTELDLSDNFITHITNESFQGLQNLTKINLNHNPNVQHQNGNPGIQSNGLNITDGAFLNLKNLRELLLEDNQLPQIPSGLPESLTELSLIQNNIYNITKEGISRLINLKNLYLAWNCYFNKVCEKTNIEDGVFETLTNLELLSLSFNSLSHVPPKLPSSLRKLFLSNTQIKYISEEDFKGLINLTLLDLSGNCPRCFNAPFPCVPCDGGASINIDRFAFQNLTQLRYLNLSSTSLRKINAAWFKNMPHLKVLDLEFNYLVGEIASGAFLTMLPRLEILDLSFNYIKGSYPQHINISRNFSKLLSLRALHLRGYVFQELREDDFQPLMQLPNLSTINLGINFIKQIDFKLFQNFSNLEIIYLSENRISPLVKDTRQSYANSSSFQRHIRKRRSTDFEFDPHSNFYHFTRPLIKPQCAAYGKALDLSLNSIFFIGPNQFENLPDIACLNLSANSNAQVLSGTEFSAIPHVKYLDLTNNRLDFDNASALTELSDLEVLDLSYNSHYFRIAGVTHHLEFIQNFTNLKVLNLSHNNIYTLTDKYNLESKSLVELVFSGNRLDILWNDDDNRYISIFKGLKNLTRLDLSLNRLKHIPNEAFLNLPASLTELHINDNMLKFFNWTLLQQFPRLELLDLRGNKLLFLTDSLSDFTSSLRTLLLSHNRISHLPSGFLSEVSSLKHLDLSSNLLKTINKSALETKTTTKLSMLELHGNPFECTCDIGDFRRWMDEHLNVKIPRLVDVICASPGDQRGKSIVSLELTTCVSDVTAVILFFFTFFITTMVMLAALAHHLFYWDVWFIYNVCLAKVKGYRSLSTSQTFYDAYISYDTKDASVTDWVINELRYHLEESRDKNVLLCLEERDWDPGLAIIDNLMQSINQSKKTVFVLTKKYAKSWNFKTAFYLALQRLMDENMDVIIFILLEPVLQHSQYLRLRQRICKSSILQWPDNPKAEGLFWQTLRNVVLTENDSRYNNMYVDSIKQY
Outline: as §1

[3] = system: PMA-mediated ROS secretion from neutrophils; test: Human neutrophil ROS production, PMA stimulation; format: cell-based
Outline: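 Cells were pre-treated 30 min with increasing concentrations of test compound or 0.1% v/v DMSO. They were then stimulated 30 min at 37°C, 5% CO2 with TL8-506 or PMA (50 ng/mL). ROS was detected with 2 μM dihydrorhodamine for 15 min at 37°C and read by flow cytometry. Signals were normalized to vehicle; viability was checked by CellTiter-Glo.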

TLR7 [4] = target: T1, TLR7; test: Human PBMC assay, ssRNA-induced IFN-α; format: cell-based; settings: human PBMCs, mean ± SEM (n)
Outline: as §2

Cc1cc(N2CCc3c(c(C)nn3CC34CCC(NC(=O)[C@@H]5COCCN5)(CC3)CC4)C2)c2cnn(C)c2n1 [MHV370, (S)-N-(4-((5-(1,6-dimethyl-1H-pyrazolo[3,4-b]pyridin-4-yl)-3-methyl-4,5,6,7-tetrahydro-1H-pyrazolo[4,3-c]pyridin-1-yl)methyl)bicyclo[2.2.2]octan-1-yl)morpholine-3-carboxamide]
IC50 (TLR7 [1]): 1 nM and 1.1 nM | immune-complex-driven responses, sera expressing dsDNA antibodies ([2]; MHV370 0.3 μM): blocked to a much lesser extent | immune-complex-driven responses, sera positive for RNP/Sm and/or SS-A, or RNP/Sm and/or SS-A plus dsDNA autoantibodies ([2]; MHV370 0.3 μM): completely blocked | IFN-α suppression, MHV370 added to HCQ ([2]; MHV370 1–10 nM combined with variable concentrations of HCQ, SLE immune complexes): almost complete suppression | activity following TLR4 activation (TLR4): inactive | interference with cytokine secretion, IL-1R agonist (IL-1 receptor (IL-1R)): did not significantly interfere | IC50 (TLR8): 4.5 ± 1.1 nM | block of ROS production, PMA stimulation [3]: but not with phorbol myristate acetate | IC50 (TLR7 [4]): 4.1 ± 0.4 nM
